Test results published in article PMC3582387 (Chemistry & biology, 2012).

Key:
[1] = test system: MCL-1-rescued p185+Arf−/−/Mcl-1-deleted B-ALL cells; experiment: Caspase 3/7 activation; format: cell-based, murine; details: 8 h post-treatment
Summary of the method: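 Mcl-1-floxed Arf−/− mouse marrow was transformed with p185-IRES-luciferase, stably rescued with MSCV-Puro-Mcl-1, and endogenous Mcl-1 was deleted via MSCV-Cre-IRES-GFP. Cells were kept in supplemented RPMI 1640 and seeded at 4×10^4/well. Serial dilutions of test compound or vehicle (0.4% DMSO) were added in DMEM at 37°C. Caspase-Glo 3/7 luminescence was read at 8 h. Values were normalized to vehicle (mean ± SEM, ≥duplicate, two independent cultures).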

[2] = test system: wild-type MEFs; experiment: Caspase 3/7 activation, wild-type MEFs; format: cell-based, mouse; details: 8 h
Summary of the method: (§1)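 Wild-type or Bax−/−Bak−/− mouse embryonic fibroblasts are kept in high-glucose DMEM with 10% FBS, penicillin/streptomycin, 2 mM L-glutamine, 50 mM HEPES, non-essential amino acids and 50 µM β-mercaptoethanol. Cells are seeded at 5×10^3/well for 24 h, then given serial dilutions of test compound or vehicle (0.4% DMSO). Caspase-Glo 3/7 reagent is added at 8 h and luminescence is read.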

[3] = test system: MCL-1-rescued p185+Arf−/−/Mcl-1-deleted B-ALL cells; experiment: Cell viability; format: cell-based, murine
Summary of the method: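 B-ALL cells come from Mcl-1f/f Arf−/− mouse marrow transformed with BCR-ABL(p185)-IRES-luciferase. They were stably transduced with MSCV-Puro-Mcl-1, and endogenous Mcl-1 was then deleted with MSCV-Cre-IRES-GFP; cells are kept in RPMI 1640/10% FBS. Cells (4×10^4/well) get serial dilutions of test compound or 0.4% DMSO in DMEM at 37 °C, with CellTiter-Glo luminescence read at 24 h. Data are normalized to vehicle; runs are at least duplicate and repeated twice with independent cultures.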

[4] = target: T1, MCL-1ΔNΔC (Homo sapiens, UniProt Q07820); experiment: BAX-mediated liposomal release assay, suppression by MCL-1ΔNΔC; format: biochemical; details: 20 nM tBID, 250 nM BAX
T1 sequence (Q07820 172-327, stated change not applied): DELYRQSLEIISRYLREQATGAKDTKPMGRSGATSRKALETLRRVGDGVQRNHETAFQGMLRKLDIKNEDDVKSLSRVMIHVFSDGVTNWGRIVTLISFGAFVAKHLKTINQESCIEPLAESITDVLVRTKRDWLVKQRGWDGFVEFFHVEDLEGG

[5] = test system: wild-type MEFs; experiment: Cell viability, wild-type MEFs; format: cell-based, mouse; details: same dose range as leukemia cells, 24 h
Summary of the method: (§2)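 MEFs (wild-type or Bax−/−Bak−/−) are maintained in supplemented high-glucose DMEM (10% FBS, antibiotics, L-glutamine, HEPES, β-mercaptoethanol). They are plated at 5×10^3 cells/well and allowed 24 h before exposure to serially diluted test compound, with 0.4% DMSO as vehicle. Viability is read as CellTiter-Glo luminescence after 24 h of treatment.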

[6] = test system: Bax−/−Bak−/− MEFs; experiment: Caspase 3/7 activation, Bax−/−Bak−/− MEFs; format: cell-based, mouse; details: 8 h
Summary of the method: as §1

[7] = test system: BCL-XL-rescued p185+Arf−/−/Mcl-1-deleted B-ALL cells; experiment: Cell viability; format: cell-based, murine
[8] = target: BCL-XLΔC (Homo sapiens, UniProt Q07817); experiment: Competitive FP assay against the FITC-BID BH3/BCL-XLΔC interaction; format: binding
BCL-XLΔC, sequence (Q07817 1-212 limits assumed, stated change not applied): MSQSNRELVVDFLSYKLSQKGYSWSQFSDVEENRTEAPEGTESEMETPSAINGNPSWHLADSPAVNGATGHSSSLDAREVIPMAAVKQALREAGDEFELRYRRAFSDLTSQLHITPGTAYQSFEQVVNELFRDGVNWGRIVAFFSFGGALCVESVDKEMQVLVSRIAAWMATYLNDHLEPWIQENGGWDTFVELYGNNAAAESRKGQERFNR

[9] = target: T1, MCL-1ΔNΔC; experiment: Competitive FP assay against the FITC-BID BH3/MCL-1ΔNΔC interaction; format: binding
[10] = target: MCL-1/BAK complex (Mus musculus, UniProt P97287); experiment: Co-immunoprecipitation of MCL-1/BAK complex in MCL-1-reconstituted B-ALL cells; format: cell-based, murine; details: 6 h incubation
MCL-1/BAK complex, sequence (P97287 whole entry, one chain of several): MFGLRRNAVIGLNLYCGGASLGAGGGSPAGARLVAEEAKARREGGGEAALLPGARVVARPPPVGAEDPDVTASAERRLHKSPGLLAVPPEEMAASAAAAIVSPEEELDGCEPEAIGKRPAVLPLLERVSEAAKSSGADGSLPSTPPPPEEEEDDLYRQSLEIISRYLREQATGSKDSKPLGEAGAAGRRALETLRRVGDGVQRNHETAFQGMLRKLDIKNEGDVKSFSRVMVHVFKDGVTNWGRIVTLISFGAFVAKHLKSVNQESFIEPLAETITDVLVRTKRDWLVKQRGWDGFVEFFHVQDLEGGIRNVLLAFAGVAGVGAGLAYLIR
Summary of the method: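 MCL-1-reconstituted Mcl-1-deleted B-ALL cells (5×10^6) were given vehicle or test compound for 6 h. Lysate was precleared on protein A/G, then taken with anti-MCL-1 overnight at 4°C plus A/G beads for 1 h. After three washes and elution at 90°C, SDS-PAGE/Western probed MCL-1 and BAK.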

[11] = test system: Bax−/−Bak−/− MEFs; experiment: Cell viability, Bax−/−Bak−/− MEFs; format: cell-based, mouse; details: same dose range as leukemia cells, 24 h
Summary of the method: as §2

[12] = test system: BCL-XL-rescued p185+Arf−/−/Mcl-1-deleted B-ALL cells; experiment: Caspase 3/7 activation; format: cell-based, murine; details: 8 h post-treatment
[13] = target: T1, MCL-1ΔNΔC; experiment: Competitive FP assay against the FITC-MCL-1 SAHBA/MCL-1ΔNΔC interaction; format: binding

Caspase 3/7 activation in wild-type MEFs [2]	Blockade of MCL-1ΔNΔC suppression of tBID-induced BAX activation (liposomal release) [4]	Caspase 3/7 activation in Bax−/−Bak−/− MEFs [6]	IC50 [8]	IC50 [9]	Fold difference of IC50 for MCL-1ΔNΔC versus IC50 of ABT-737 for BCL-XLΔC ([9]; competition with FITC-BID BH3, MIM1 less potent)	Competition with FITC-MCL-1 SAHBA for MCL-1ΔNΔC binding (in words) [13]	Competition with FITC-BID BH3 for MCL-1ΔNΔC binding (in words) [9]	SMILES	Caspase 3/7 activation in MCL-1-dependent cells [1]	IC50 ([3]; Mus musculus, 24 h, read-out: IC50, cell viability of MCL-1-dependent cells)	Effect on viability of wild-type MEFs [5]	Effect on viability of BCL-XL-dependent cells (in words) ([7]; CellTiter-Glo at 24 h)	Dissociation of the inhibitory MCL-1/BAK complex (co-immunoprecipitation) [10]	Effect on viability of Bax−/−Bak−/− MEFs [11]	Caspase 3/7 activation in BCL-XL-dependent cells [12]	Effect on viability of MCL-1-dependent cells (in words) ([3]; CellTiter-Glo at 24 h)	IC50 ([7]; Mus musculus, 24 h, read-out: IC50, cell viability of BCL-XL-dependent cells)
no observed caspase 3/7 activation	preventing BAX suppression by MCL-1ΔNΔC	no observed caspase 3/7 activation	> 50 µM	4.8 µM	7.5 fold			Cc1cs/c(=N\C2CCCCC2)n1/N=C/c1ccc(O)c(O)c1O [MIM1, 4-((E)-(((Z)-2-(cyclohexylimino)-4-methylthiazol-3(2H)-yl)imino)methyl)benzene-1,2,3-triol]	dose-dependent induction of caspase 3/7 activity	4.2 µM	no significant effect	little to no effect on the BCL-XL-dependent cells	dose-dependent dissociation of the inhibitory MCL-1/BAK complex	no significant effect			
no observed caspase 3/7 activation	had no effect on MCL-1ΔNΔC activity	no observed caspase 3/7 activation				had no effect	showed no activity toward MCL-1ΔNΔC	CN(C)CC[C@H](CSc1ccccc1)Nc1ccc(S(=O)(=O)NC(=O)c2ccc(N3CCN(Cc4ccccc4-c4ccc(Cl)cc4)CC3)cc2)cc1[N+](=O)[O-] [ABT-737, reference compound]			no significant effect			no significant effect	dose-responsive caspase 3/7 activation	no effect on the MCL-1-dependent cells	1.6 µM
